# Calls of active or inactive are those of the source. The rule behind the calls is not given here.
# Columns and labels:
# Oryctolagus cuniculus [1] = species: Oryctolagus cuniculus; assay: Effect on ocular irritation in New Zealand albino rabbit assessed as incidence of conjunctival swelling at 0.1 ug after 1 to 5 hrs; format: functional, Conjunctiva
# Summary of the method: (§1)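 Topical single 30 µL drop into both eyes of each of five rabbits, doses 0.03–100 µg. Vehicle was trimethamine/boric acid buffer with 4.6% mannitol, HCO-40, 0.01% EDTA and 0.01% benzalkonium chloride, pH 7.4. Eyes were scored at 1, 2, 3 and 5 h. The percent of eyes scoring +2 or greater, pooled across all time points, is reported as study % incidence. Qualitative, with no statistics.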
# Oryctolagus cuniculus [2] = species: Oryctolagus cuniculus; assay: Effect on ocular irritation in New Zealand albino rabbit assessed as incidence of ocular discharge at 0.1 ug after 1 to 5 hrs; format: functional, Eye; summary of the method: as §1
# Oryctolagus cuniculus [3] = species: Oryctolagus cuniculus; assay: Effect on ocular irritation in New Zealand albino rabbit assessed as incidence of conjunctival swelling at 0.3 ug after 1 to 5 hrs; format: functional, Conjunctiva; summary of the method: as §1
# Oryctolagus cuniculus [4] = species: Oryctolagus cuniculus; assay: Effect on ocular irritation in New Zealand albino rabbit assessed as incidence of ocular discharge at 3 ug after 1 to 5 hrs; format: functional, Eye; summary of the method: as §1
# Felis catus [5] = species: Felis catus; assay: Toxicity in normotensive cat assessed as ocular irritation; format: organism-based, Eye; details: in vivo
# Macaca fascicularis [6] = species: Macaca fascicularis; assay: Inhibition of intraocular pressure in hypertensive monkey at 3 ug, bid after 5th dose; set-up: scale not given: the % may be the effect or the level left
# Macaca fascicularis [7] = species: Macaca fascicularis; assay: Toxicity in monkey assessed as drug tolerance; details: cynomolgus monkey, in vivo
# Macaca fascicularis [8] = species: Macaca fascicularis; assay: Inhibition of intraocular pressure in hypertensive monkey at 3 ug, bid after 4th dose measured after 16 hrs; set-up: scale not given: the % may be the effect or the level left
# Oryctolagus cuniculus [9] = species: Oryctolagus cuniculus; assay: Effect on ocular irritation in New Zealand albino rabbit assessed as incidence of conjunctival hyperemia at 30 ug after 1 to 5 hrs; format: functional, Conjunctiva; summary of the method: as §1
# Oryctolagus cuniculus [10] = species: Oryctolagus cuniculus; assay: Effect on ocular irritation in New Zealand albino rabbit assessed as incidence of conjunctival hyperemia at 0.3 ug after 1 to 5 hrs; format: functional, Conjunctiva; summary of the method: as §1
# Oryctolagus cuniculus [11] = species: Oryctolagus cuniculus; assay: Effect on ocular irritation in New Zealand albino rabbit assessed as incidence of ocular discharge at 30 ug after 1 to 5 hrs; format: functional, Eye; summary of the method: as §1
# Oryctolagus cuniculus [12] = species: Oryctolagus cuniculus; assay: Effect on ocular irritation in New Zealand albino rabbit assessed as incidence of ocular discharge at 0.3 ug after 1 to 5 hrs; format: functional, Eye; summary of the method: as §1
# Oryctolagus cuniculus [13] = species: Oryctolagus cuniculus; assay: Effect on ocular irritation in New Zealand albino rabbit assessed as incidence of ocular discharge at 0.03 ug after 1 to 5 hrs; format: functional, Eye; summary of the method: as §1
# Macaca fascicularis [14] = species: Macaca fascicularis; assay: Induction of miosis in monkey; details: cynomolgus monkey, in vivo
# Oryctolagus cuniculus [15] = species: Oryctolagus cuniculus; assay: Effect on ocular irritation in New Zealand albino rabbit assessed as incidence of conjunctival hyperemia at 1 ug after 1 to 5 hrs; format: functional, Conjunctiva; summary of the method: as §1
# Oryctolagus cuniculus [16] = species: Oryctolagus cuniculus; assay: Effect on ocular irritation in New Zealand albino rabbit assessed as incidence of conjunctival hyperemia at 10 ug after 1 to 5 hrs; format: functional, Conjunctiva; summary of the method: as §1
# Oryctolagus cuniculus [17] = species: Oryctolagus cuniculus; assay: Effect on ocular irritation in New Zealand albino rabbit assessed as incidence of conjunctival swelling at 3 ug after 1 to 5 hrs; format: functional, Conjunctiva; summary of the method: as §1
# Oryctolagus cuniculus [18] = species: Oryctolagus cuniculus; assay: Effect on ocular irritation in New Zealand albino rabbit assessed as incidence of conjunctival swelling at 1 ug after 1 to 5 hrs; format: functional, Conjunctiva; summary of the method: as §1
# Felis catus [19] = species: Felis catus; assay: Acute […] response in normotensive cat assessed as AUC (1 to 5 hrs) at 0.3 ug; format: functional
# Summary of the method: (§2)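 Conscious cats held in cat bags under uniform room lighting. Horizontal pupil diameter read with a hand-held micrometer, then again at 0.5, 1, 1.5, 2, 2.5, 3, 4 and 5 h after topical dosing. The AUC of pupil diameter change versus time over 1–5 h was computed from group averages. Ranking is qualitative, with no statistics.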
# Felis catus [20] = species: Felis catus; assay: Acute […] response in normotensive cat assessed as AUC (1 to 5 hrs) at 1 ug; format: functional; summary of the method: as §2
# Oryctolagus cuniculus [21] = species: Oryctolagus cuniculus; assay: Effect on ocular irritation in New Zealand albino rabbit assessed as incidence of conjunctival swelling at 10 ug after 1 to 5 hrs; format: functional, Conjunctiva; summary of the method: as §1
# Oryctolagus cuniculus [22] = species: Oryctolagus cuniculus; assay: Effect on ocular irritation in New Zealand albino rabbit assessed as incidence of conjunctival swelling at 30 ug after 1 to 5 hrs; format: functional, Conjunctiva; summary of the method: as §1
# Felis catus [23] = species: Felis catus; assay: Acute […] response in normotensive cat assessed as AUC (1 to 5 hrs) at 0.1 ug; format: functional; summary of the method: as §2
# Oryctolagus cuniculus [24] = species: Oryctolagus cuniculus; assay: Effect on ocular irritation in New Zealand albino rabbit assessed as incidence of ocular discharge at 10 ug after 1 to 5 hrs; format: functional, Eye; summary of the method: as §1
# Oryctolagus cuniculus [25] = species: Oryctolagus cuniculus; assay: Effect on ocular irritation in New Zealand albino rabbit assessed as incidence of ocular discharge at 1 ug after 1 to 5 hrs; format: functional, organism-based, Eye; summary of the method: as §1
# Macaca fascicularis [26] = species: Macaca fascicularis; assay: Inhibition of intraocular pressure in hypertensive monkey at 3 ug after first instillation; set-up: scale not given: the % may be the effect or the level left
# Oryctolagus cuniculus [27] = species: Oryctolagus cuniculus; assay: Effect on ocular irritation in New Zealand albino rabbit assessed as incidence of conjunctival hyperemia at 3 ug after 1 to 5 hrs; format: functional, Conjunctiva; summary of the method: as §1
# Oryctolagus cuniculus [28] = species: Oryctolagus cuniculus; assay: Effect on ocular irritation in New Zealand albino rabbit assessed as incidence of conjunctival hyperemia at 0.1 ug after 1 to 5 hrs; format: functional, Conjunctiva; summary of the method: as §1
# Oryctolagus cuniculus [29] = species: Oryctolagus cuniculus; assay: Effect on ocular irritation in New Zealand albino rabbit assessed as incidence of conjunctival swelling at 0.03 ug after 1 to 5 hrs; format: functional, Conjunctiva; summary of the method: as §1
# Macaca fascicularis [30] = species: Macaca fascicularis; assay: Inhibition of intraocular pressure in hypertensive monkey at 1 ug, bid; details: Eye
# Felis catus [31] = species: Felis catus; assay: Toxicity in normotensive cat assessed as discomfort; format: organism-based; details: in vivo
# Oryctolagus cuniculus [32] = species: Oryctolagus cuniculus; assay: Effect on ocular irritation in New Zealand albino rabbit assessed as incidence of conjunctival hyperemia at 0.03 ug after 1 to 5 hrs; format: functional, Conjunctiva; summary of the method: as §1
# [33] = target: Prostaglandin F2-alpha receptor (Mus musculus, UniProt P43117); assay: Agonist activity at FP receptor in Swiss mouse 3T3 cells assessed as [3H]-IP accumulation by scintillation counting; format: functional, cell-based
# Summary of the method: (§3)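 Swiss 3T3 mouse fibroblasts carry an endogenous FP receptor. They were rinsed in DMEM/F-12 with 10 mM LiCl, then exposed to agonist or vehicle in that medium for 60 min at 37 °C. The reaction was stopped with ice-cold 0.1 M formic acid. Total [3H]-IPs were eluted with ammonium formate in formic acid and counted by scintillation. EC50 and Emax came from nonlinear fits of concentration-response curves pooled from several experiments.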
# [34] = target: Prostaglandin F2-alpha receptor (Bos taurus, UniProt P37289); assay: Displacement of [3H]PGF2 alpha from FP receptor in bovine corpus luteum membrane; format: cell membranes
# Summary of the method: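 Nonspecific binding was set with 10 µM unlabeled PGF2α or cloprostenol. Bound and free ligand were separated by vacuum filtration on PEI-soaked GF/B filters and counted. Ki came from nonlinear fitting across several experiments.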
# [35] = target: Prostaglandin F2-alpha receptor (Mus musculus) (UniProt P43117); assay: Agonist activity at FP receptor in Swiss mouse 3T3 cells assessed as [3H]-IP accumulation by scintillation counting relative to control; format: functional, cell-based; summary of the method: as §3
# Oryctolagus cuniculus [36] = species: Oryctolagus cuniculus; assay: Effect on ocular irritation in New Zealand albino rabbit assessed as incidence of ocular discharge 1.8 ug after 1 to 5 hrs; format: functional, Eye; summary of the method: as §1
# Oryctolagus cuniculus [37] = species: Oryctolagus cuniculus; assay: Effect on ocular irritation in New Zealand albino rabbit assessed as incidence of conjunctival hyperemia at 1.8 ug after 1 to 5 hrs; format: functional, Conjunctiva; summary of the method: as §1
# Oryctolagus cuniculus [38] = species: Oryctolagus cuniculus; assay: Effect on ocular irritation in New Zealand albino rabbit assessed as incidence of conjunctival swelling 1.8 ug after 1 to 5 hrs; format: functional, Conjunctiva; summary of the method: as §1
# Prostaglandin F2-alpha receptor (Mus musculus), sequence (P43117 whole entry): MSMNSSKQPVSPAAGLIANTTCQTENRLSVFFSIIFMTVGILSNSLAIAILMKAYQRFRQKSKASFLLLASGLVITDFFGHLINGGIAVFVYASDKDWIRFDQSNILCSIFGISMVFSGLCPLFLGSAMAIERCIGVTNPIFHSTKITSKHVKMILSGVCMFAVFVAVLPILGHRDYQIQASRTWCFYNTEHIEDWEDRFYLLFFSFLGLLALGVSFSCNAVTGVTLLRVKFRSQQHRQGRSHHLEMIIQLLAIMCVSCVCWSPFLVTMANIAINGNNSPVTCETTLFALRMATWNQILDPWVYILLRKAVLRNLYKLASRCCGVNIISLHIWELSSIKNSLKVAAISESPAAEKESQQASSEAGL
# Prostaglandin F2-alpha receptor (Mus musculus, UniProt P43117), sequence (P43117 whole entry): as above
# Prostaglandin F2-alpha receptor (Bos taurus, UniProt P37289), sequence (P37289 whole entry): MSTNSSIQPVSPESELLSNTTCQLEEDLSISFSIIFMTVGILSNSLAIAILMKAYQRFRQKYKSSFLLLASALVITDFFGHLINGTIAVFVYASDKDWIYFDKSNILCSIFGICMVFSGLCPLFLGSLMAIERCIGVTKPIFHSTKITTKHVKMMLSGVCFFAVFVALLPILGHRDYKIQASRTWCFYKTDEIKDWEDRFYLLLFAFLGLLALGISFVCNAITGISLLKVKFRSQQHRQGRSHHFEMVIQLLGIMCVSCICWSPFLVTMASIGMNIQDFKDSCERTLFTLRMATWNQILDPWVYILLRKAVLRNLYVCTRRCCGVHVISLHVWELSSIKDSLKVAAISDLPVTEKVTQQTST
structure (smiles),measurement,setting,value
CC(C)OC(=O)CCC/C=C\C[C@@H]1[C@@H](OC[C@@H](O)CCc2cccc(C(F)(F)F)c2)[C@H](O)C[C@@H]1O,Activity,Oryctolagus cuniculus [1],38%
same,Activity,Oryctolagus cuniculus [2],3%
same,Activity,Oryctolagus cuniculus [3],25%
same,Activity,Oryctolagus cuniculus [4],0%
same,Activity,Felis catus [5],Non-toxic
same,Activity,Macaca fascicularis [6],30%
same,Activity,Macaca fascicularis [7],Not Active
same,Activity,Macaca fascicularis [8],21%
same,Activity,Oryctolagus cuniculus [9],73%
same,Activity,Oryctolagus cuniculus [10],8%
same,Activity,Oryctolagus cuniculus [11],0%
same,Activity,Oryctolagus cuniculus [12],3%
same,Activity,Oryctolagus cuniculus [13],5%
same,Activity,Macaca fascicularis [14],Not Active
same,Activity,Oryctolagus cuniculus [15],13%
same,Activity,Oryctolagus cuniculus [16],23%
same,Activity,Oryctolagus cuniculus [17],8%
same,Activity,Oryctolagus cuniculus [18],30%
same,Activity,Felis catus [19],6.57
same,Activity,Felis catus [20],10.2
same,Activity,Oryctolagus cuniculus [21],35%
same,Activity,Oryctolagus cuniculus [22],45%
same,Activity,Felis catus [23],3.12
same,Activity,Oryctolagus cuniculus [24],15%
same,Activity,Oryctolagus cuniculus [25],5%
same,Activity,Macaca fascicularis [26],22%
same,Activity,Oryctolagus cuniculus [27],25%
same,Activity,Oryctolagus cuniculus [28],13%
same,Activity,Oryctolagus cuniculus [29],23%
same,Activity,Macaca fascicularis [30],inactive
same,Activity,Felis catus [31],Non-toxic
same,Activity,Oryctolagus cuniculus [32],13%
O=C(O)CCC/C=C\C[C@@H]1[C@@H](OC[C@@H](O)COc2ccccc2)[C@H](O)C[C@@H]1O,EC50,[33],0.294 µM
same,Ki,[34],0.12 µM
same,Activity,[35],67%
O=C(O)CCC/C=C\C[C@@H]1[C@@H](OC[C@H](O)CCc2cccc(C(F)(F)F)c2)[C@H](O)C[C@@H]1O,EC50,[33],0.0057 µM
same,Ki,[34],0.13 µM
same,Activity,[35],82%
O=C(O)CCC/C=C\C[C@@H]1[C@@H](OC[C@@H](O)CCc2cccc(C(F)(F)F)c2)[C@H](O)C[C@@H]1O,EC50,[33],0.0019 µM
same,Ki,[34],0.072 µM
same,Activity,[35],78%
O=C(O)CCC/C=C\C[C@@H]1[C@@H](CC[C@@H](O)CCc2ccccc2)[C@H](O)C[C@@H]1O [LATANOPROST ACID],EC50,[33],0.0317 µM
same,Activity,Oryctolagus cuniculus [36],20%
same,Activity,Oryctolagus cuniculus [37],45%
same,Ki,[34],0.098 µM
same,Activity,[35],85%
same,Activity,Oryctolagus cuniculus [38],40%
O=C(O)CCC/C=C\C[C@@H]1[C@@H](OC[C@H](O)COc2cccc(Cl)c2)[C@H](O)C[C@@H]1O,EC50,[33],0.0622 µM
same,Ki,[34],0.14 µM
same,Activity,[35],86%
CCCCC[C@H](O)/C=C/[C@@H]1[C@@H](C/C=C\CCCC(=O)O)[C@@H](O)C[C@H]1O [DINOPROST],Activity,Oryctolagus cuniculus [15],100%
same,Activity,Oryctolagus cuniculus [18],40%
O=C(O)CCC/C=C\C[C@@H]1[C@@H](OC[C@H](O)COc2ccccc2)[C@H](O)C[C@@H]1O,EC50,[33],0.0686 µM
same,Ki,[34],0.087 µM
same,Activity,[35],67%
O=C(O)CCC/C=C\C[C@@H]1[C@@H](OC[C@@H](O)COc2cccc(Cl)c2)[C@H](O)C[C@@H]1O,EC50,[33],0.0524 µM
same,Ki,[34],0.68 µM
same,Activity,[35],62%
